Only some compounds are listed: those with a hit (about 2.1% of all), similar ones and a draw of the others.
LMPTP inh: blocks human LMPTP phosphatase | P24666 | recombinant LMPTP-A, OMFP fluorogenic substrate, fluorescence intensity | inhibition, % at 20 µM | actives 0.22% (n = 360,000) | AID 651560;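 active = compounds that cut the enzyme signal by at least half of the control window in the single-dose screen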;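 also: plate controls were DMSO wells with enzyme plus substrate for no effect and substrate without enzyme for full effect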
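Assay system: LMPTP-A phosphatase enzyme | Input: 0.625 nM enzyme | Also added: Fluorogenic phosphatase substrate OMFP at 400 µM final | Compound dosing: One test concentration per compound, 20 µM, with 3% DMSO overall | Schedule: 50 min enzyme reaction at room temperature, protected from light | Signal: Fluorescence intensity | Benchmarks: no-enzyme and uninhibited controls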
DNMT1 block: inhibitors of human DNMT1 | actives 0.83% (n = 360,000) | DNMT1 molecular beacon, Hinp1I cleavage, fluorescence | inhibition (reported as % activation of signal), % at 10 µM; in the data active = inhibition above about 50%
STEP inh: STEP (human) phosphatase inhibition; P54829; recombinant STEP, OMFP fluorogenic substrate, fluorescence; inhibition, % at 20 µM; actives 0.25% (n = 360,000);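 active = inhibition at 20 µM, scaled per plate between control wells, above about 37%, limit read from the data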;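 also: 0% = DMSO with enzyme and substrate and 100% = substrate only without enzyme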
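Test system: STEP tyrosine phosphatase / Reagent: OMFP at 25 µM / Doses: 20 µM, 1% DMSO / Read-out: percent inhibition scaled to no-enzyme and uninhibited-enzyme controls, plate-pattern corrected / Detection: FITC-channel fluorescence of OMFP product / Medium: Bis-Tris buffer pH 6.0, 2.5 mM DTT, 0.005% Tween 20 / Schedule: 20 min at room temperature, dark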
SUMO1 PPI mod: SUMO1-SIM interaction modulation; P63165; SUMO1 binding to a labelled peptide, TR-FRET, 1 h; inhibition, % at 20 µM; actives 0.33% (n = 360,000); AID 602429; in the data active = inhibition above about 37%
Scp-1 inhibitor: inhibitors of human Scp-1 phosphatase | Q9GZU7 | Recombinant Scp1, phosphopeptide, malachite green phosphate absorbance | inhibition, % at 20 µM | actives 0.88% (n = 340,000);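 active = inhibition above about 50% at 20 µM, limit read from the data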;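 also: plate controls were DMSO wells with enzyme for no effect and wells lacking enzyme for full effect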
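Incubation: 45 min enzyme reaction at room temperature / System: truncated SCP-1 phosphatase (76-261aa) / Reagent: Phospho 17-mer peptide substrate / Buffer or medium: Acidic Tris acetate buffer with magnesium and detergent / Signal: absorbance at 630 nm / Doses: one concentration, 20 µM, with 1.0% DMSO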
GRK2 aptamer HTS: blocks RNA aptamer binding to human GRK2. bead flow cytometry, FAM-aptamer displacement from GRK2. AID 488847. P25098. actives 0.59% (n = 330,000). inhibition of aptamer binding, % at 10 µM;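 active = inhibition of aptamer binding above 40%, roughly 3 SD of noise, on plates passing a quality check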;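 also: median bead fluorescence of bound FAM aptamer so fluorescent compounds give negative values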
Target sequence (P25098 whole entry, looked up): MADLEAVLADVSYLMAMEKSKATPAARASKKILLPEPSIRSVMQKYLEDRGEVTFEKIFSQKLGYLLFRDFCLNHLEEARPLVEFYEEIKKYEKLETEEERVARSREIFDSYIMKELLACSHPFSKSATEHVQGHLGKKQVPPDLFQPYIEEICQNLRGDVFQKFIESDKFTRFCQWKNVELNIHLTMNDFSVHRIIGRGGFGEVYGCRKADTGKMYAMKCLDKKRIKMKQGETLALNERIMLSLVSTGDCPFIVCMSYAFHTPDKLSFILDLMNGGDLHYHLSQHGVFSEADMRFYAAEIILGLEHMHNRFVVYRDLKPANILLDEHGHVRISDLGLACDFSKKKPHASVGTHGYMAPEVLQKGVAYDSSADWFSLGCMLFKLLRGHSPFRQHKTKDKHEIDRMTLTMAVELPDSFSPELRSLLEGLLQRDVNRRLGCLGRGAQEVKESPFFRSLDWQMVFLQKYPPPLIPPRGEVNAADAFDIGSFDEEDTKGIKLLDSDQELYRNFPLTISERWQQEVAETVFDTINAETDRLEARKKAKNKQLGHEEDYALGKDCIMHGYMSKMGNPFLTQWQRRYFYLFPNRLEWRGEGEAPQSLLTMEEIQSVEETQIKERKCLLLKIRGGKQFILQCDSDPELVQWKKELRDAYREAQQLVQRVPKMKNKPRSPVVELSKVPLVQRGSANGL
* marks the source's active call; other numbers are inactive results; i = inactive; . = no result given; + = active, no number.

SMILES	LMPTP inh	DNMT1 block	STEP inh	SUMO1 PPI mod	Scp-1 inhibitor	GRK2 aptamer HTS
COc1cc(/C=C2\SC(N)=NC2=O)ccc1OCC(=O)Nc1ccc(C)cc1	-0.4	53.6*	-2.2	6.1	6.1	3.0
Nc1c(Cl)cc(-c2[nH]c3cc(C(=O)NCCO)ccc3c(=O)c2O)cc1Cl	1.8	11.4	2.0	-21.6	-2.3	4.0
COc1cc(/C=C2\C(C)=C(C#N)c3nc(N)c(C#N)c(C)c32)ccc1OCC(=O)O	10.4	-3.0	0.5	45.5*	0.2	1.0
COC1=CC(=O)C(O)=C(CCCCCCC/C=C/CCCCCCCC2=C(O)C(=O)C=C(OC)C2=O)C1=O	68.9*	81.9*	10.2	79.1*	88.0*	2.0
O=C(COC(=O)c1cc(Cl)nc(Cl)c1)Nc1ccc(Cl)c(S(=O)(=O)N2CCOCC2)c1	1.0	-3.7	-1.0	22.2	0.5	2.0
CC1Cc2ccccc2N1C(=S)NC(=O)C1(C)CC1(Cl)Cl (stereo not given)	-1.3	-1.0	2.5	3.9	50.1*	2.0
O=c1oc2cc(O)ccc2c2oc3cc(O)ccc3c12	21.4	-1.2	-0.2	47.6*	21.4	4.0
O=C(Nc1ccccn1)C1CCN(C(=O)c2ccc(Cl)cc2)CC1	-0.8	4.5	-2.0	-6.9	.	.
O=C(O)CSc1cc(NS(=O)(=O)c2cccc([N+](=O)[O-])c2)c2ccccc2c1O	6.3	52.4*	7.3	33.3	17.4	.
CCN1C(=NCc2cc(OC)c(OC)c(OC)c2)N[C@@H](c2cccc(C(F)(F)F)c2)C(C(=O)OC)=C1C	-1.7	-0.5	-1.5	-1.6	-13.9	0.0
Cc1ccc2nc(SCC(=O)Nc3ccc(Cl)cc3)nc(=O)n2c1	-0.3	-1.3	2.8	86.2*	-6.6	2.0
CC(CCCN1CCCC1)Nc1ccnc2cc(Cl)ccc12 (stereo not given)	76.2*	8.6	-5.7	-41.6	-15.3	.
CC(C)c1nc(SCC(=O)Nc2ccc(C(=O)O)cc2)c2c3c(sc2n1)CCCC3	52.6*	0.5	0.7	32.3	16.9	2.0
C[C@]12c3[nH]c4ccccc4c3CCN1C(=O)C(CC(=O)NCCc1ccccn1)C[C@@H]2C(=O)N1CCOCC1 (stereo not given in full)	-1.4	-0.7	-2.1	2.8	-0.1	81.0*
CCCCCCc1cc2cc(-c3nnc(-c4ccccc4O)o3)c(=O)oc2cc1O	0.6	87.0*	-0.8	7.6	-7.7	4.0
Cn1cc(-c2csc(C(O)c3ccc(F)cc3)n2)cn1 (stereo not given)	-0.7	-1.0	0.3	-1.0	.	.
CC(C)(C)C(=O)N/C(N)=N/c1nc2ccccc2o1	-0.6	-2.4	0.5	1.8	-7.2	0.0
Cc1ccc(C(=O)O)cc1NC(=S)NC(=O)Cc1ccccc1	1.0	2.3	-0.8	2.3	0.8	0.0
O=C(Nc1cc(Cl)ccc1N1CCOCC1)C1=COCCO1	0.2	2.5	2.2	3.7	-3.4	0.0
C[C@]12c3[nH]c4cc(-c5ccco5)ccc4c3CCN1C(=O)[C@@H](CC(=O)NCCCn1ccnc1)C[C@@H]2C(=O)N1CCCCC1	-3.8	-3.1	3.0	-9.1	3.9	52.0*
COCCNc1nc(NCc2ccc(C)cc2C)c2sccc2n1	59.3*	4.2	0.3	-0.8	.	.
COc1cc(Cn2c3ccc(NC(=O)NCCc4ccccc4)cc3c(=O)n2C)ccc1F	1.0	-5.3	2.2	-1.8	.	.
CCOC(=O)C1CCN(c2nc(N)c3c(N)nc(SCC(=O)O)cc3c2C#N)CC1	23.4	74.8*	22.1	60.2*	101.5*	.
O=C1/C(=C\c2cc(Cl)c(O)c(Cl)c2)SC(=S)N1Cc1ccccc1	-0.3	59.4*	-150.7	36.8	17.1	0.0
CCN(CC)c1ccc(S(=O)(=O)N2CCOCC2)cc1NC(=O)COC(=O)/C=C/c1ccco1	1.3	8.2	0.2	-7.8	12.3	.
SMILES	LMPTP inh	DNMT1 block	STEP inh	SUMO1 PPI mod	Scp-1 inhibitor	GRK2 aptamer HTS
O=C(COC(=O)c1ccccc1)Nc1ncc([N+](=O)[O-])s1	65.2*	92.8*	10.6	58.0*	82.7*	36.0
Nc1ccc(-c2c3ccc(=O)cc-3oc3cc(O)ccc23)c(C(=O)O)c1	10.7	+	-109.7	i	-2.4	0.0
CN(C)c1ccc(/C=C2\C(=N)N3N=C(CC(=O)N4CCCCC4)SC3=NC2=O)cc1	12.2	13.3	-5.3	-31.5	49.6	0.0
C=CC#CC[N+]1(CC#Cc2ccccc2)CCOCC1	52.1*	-30.1	5.1	36.6*	8.9	.
CNC(=S)N(Cc1ccc(OC)cc1)Cc1cc2ccc(C)cc2[nH]c1=O	-0.8	-3.8	1.7	5.5	2.7	1.0
O=C(O)c1ccc(COc2ccccc2/C=C2\NC(=O)N(Cc3ccccc3F)C2=O)cc1	2.6	-0.7	1.6	-11.6	30.4	0.0
CC1=C(C)CC(C(=O)Nc2ccc3c(c2)OCO3)C(C(=O)O)C1 (stereo not given)	1.2	-0.6	1.8	-0.3	5.3	0.0
Cc1ccc(C(=O)Nc2nnc(CC(=O)N/N=C/c3ccc(O)c(O)c3)s2)cc1	24.0	15.1	5.6	95.8*	31.1	62.0*
N=C1CCC(=N)c2c1c(O)c1ccccc1c2O	31.2	75.6*	6.2	44.4*	41.8	9.0
CCCC(C(=O)NCc1ccc(OC)cc1)N(Cc1ccco1)C(=O)c1snc(C(N)=O)c1N (stereo not given)	-1.4	-3.5	1.6	51.2*	-11.3	4.0
O=C(Nc1nnc(C2CCCCC2)s1)C1CC(=O)N(c2ccccc2)C1 (stereo not given)	-0.4	-0.5	1.8	1.0	-2.3	1.0
O=C(/C=C/c1ccccc1)NC(=S)Nc1ccccc1	-1.2	1.7	1.6	-0.9	3.0	0.0
COCCN1CCC(CNCc2c(C(=O)N3CCCCC3)nc3c(C)cccn23)C1 (stereo not given)	-1.8	4.0	3.1	-10.5	-5.6	0.0
COc1ccc(NS(=O)(=O)c2cccc(C(=O)NN=Cc3ccc(O)c(OC)c3)c2)cc1	1.9	-3.0	-1.0	63.4*	-12.4	0.0
O=C(O)c1cccc(-c2ccc(/C=C3/SC(=Nc4ccccc4)N(Cc4cccnc4)C3=O)o2)c1	0.7	23.1	10.7	81.9*	73.3*	6.0
Cc1ccsc1C(=O)OCC(=O)N1C(C)CCCC1C (stereo not given)	0.0	4.0	-0.9	3.3	-2.2	0.0
CCc1ccc(N2CC(C(=O)OCC(=O)c3c(N)n(CC(C)C)c(=O)n(C)c3=O)CC2=O)cc1 (stereo not given)	2.3	4.5	3.5	0.7	-9.5	0.0
COc1cc(/C=C2\SC(=S)N(c3cccnc3)C2=O)ccc1O	13.0	56.7*	23.4	108.9*	12.8	0.0
O=S(=O)(Cc1ccccc1)Nn1cnnc1	5.2	-2.3	-0.1	60.2*	-6.4	2.0
NC(=O)NC(=O)COC(=O)CC12CC3CC(CC(C3)C1)C2	0.9	0.1	-2.6	-2.5	1.4	1.0
CCOC(=O)COc1nc(C)c(Br)c(OC)n1	-0.8	2.3	-2.6	61.1*	1.5	2.0
COc1cccc(/C=C2\SC(=S)N(CCCC(=O)N3CCCC3)C2=O)c1	1.8	0.1	-0.9	-38.8	-6.9	55.0*
O=C(COc1ccc([N+](=O)[O-])cc1)NCc1cccnc1	-1.9	2.7	1.8	-7.5	-6.8	0.0
Cc1cc(N2CCN(c3ccc([N+](=O)[O-])c4cccnc34)CC2)c2ccccc2n1	96.8*	-30.6	11.3	5.5	-13.0	31.0

From PubChem BioAssay
